Measurements: PubChem BioAssay AID493228 (Broad Institute, 2011)
Where “and” joins values, the source holds several entries; their conditions need not be identical. Equal entries are not always repeated. Records with an inconclusive call do not appear. Calls of active or inactive are those of the source.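 How the source made its calls: active means fitted dose curve passes 500% activation at or below the top valid tested dose; inconclusive means no clear call, values can overlap the other calls; inactive means the rest, opposite-direction activity included.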

Tested on: not listed separately
Assay: HRE-luciferase activation under added iron, dose response, mechanism study for HIF activator project, cell-based, iron medium, luminescence, U2OS, dry powder (AID 493228)
Conditions: U2OS HRE-luciferase reporter, iron medium, luminescence; at 38 µM (top of the series)
Summary of the method: (§1)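 Assay system – U2OS 3×HRE-luciferase reporter cells · Amount – 6,000 cells per well · Buffer or medium – ferric nitrate added, 50 µM final · Compound – 8 concentrations, 3-fold spacing · Incubation – cells plated 24 h before dosing, compound exposure 24 h at 37 °C · Technique – Steady-Glo luminescence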

Compound	activation
CC1CN(Cc2ccc(O)c3ncccc23)CC(C)O1 (stereo not given)	-85.2% (inactive)
Cc1ccc(CNC(=O)c2cc(-c3ccccc3)on2)cc1	13.2% (inactive)
CC(C)(C)c1ccc(CNc2nc(-c3ccccn3)nnc2-c2ccccc2)cc1	246% (inactive)
OCCCNc1nc(-c2ccccn2)nnc1-c1ccccc1	310% (inactive)
c1ccc(-c2nnc(-c3ccccn3)nc2Nc2nc3ccccc3s2)cc1	-17.3% (inactive)
Cc1cccc(NC(=O)c2cc(-c3ccccc3)on2)n1	47.5% (inactive)
CN(C)c1nc(-c2ccccn2)nnc1-c1ccccc1	80.9% (inactive)
O=C(Nc1nnc(-c2ccccc2)s1)c1cc(-c2ccccc2)on1	-5.78% (inactive)
Oc1ccc(CN2CCC3CCCCC3C2)c2cccnc12 (stereo not given)	-92.3% (inactive)
c1ccc(-c2nnc(-c3ccccn3)nc2NCc2cccnc2)cc1	402% (inactive)
OCC1CCN(Cc2ccc(O)c3ncccc23)CC1	-91.5% (inactive)
O=C(NC1CCc2ccccc2C1)c1cc(-c2ccccc2)on1 (stereo not given)	2.06% (inactive)
Oc1ccc(CN2CCc3ccccc3C2)c2cccnc12	-88.2% (inactive) and -90.7% (inactive)
Cc1ccccc1CNC(=O)c1cc(-c2ccccc2)on1	40.9% (inactive)
c1ccc(-c2nnc(-c3ccccn3)nc2NCCCN2CCOCC2)cc1	168% (inactive)
CN(C)CCNC(=O)c1cc(-c2ccccc2)on1	36.8% (inactive)
Cc1ccc(Nc2nc(-c3ccccn3)nnc2-c2ccccc2)cn1	473% (inactive)
c1ccc(-c2nnc(-c3ccccn3)nc2Nc2cnc3ccccc3n2)cc1	299% (inactive)
Cc1cccc(Nc2nc(-c3ccccn3)nnc2-c2ccccc2)n1	306% (inactive)
O=C(Nc1cn2ccccc2n1)c1cc(-c2ccccc2)on1	36% (inactive)
C=CCNc1nc(-c2ccccn2)nnc1-c1ccccc1	288% (inactive)
N#CC1(c2ccccc2)CCN(Cc2ccc(O)c3ncccc23)CC1	10.5% (inactive)
CN1CCN(c2nc(-c3ccccn3)nnc2-c2ccccc2)CC1	315% (inactive)
c1ccc(-c2csc(Nc3nc(-c4ccccn4)nnc3-c3ccccc3)n2)cc1	73.9% (inactive)
c1ccc(-c2cccc(CNc3nc(-c4ccccn4)nnc3-c3ccccc3)c2)cc1	113% (inactive)
Oc1ccc(CNC2Cc3ccccc3C2)c2cccnc12	-87.7% (inactive)
Cn1c(NC(=O)c2cc(-c3ccccc3)on2)nc2ccccc21	4.17% (inactive)
O=C(NCc1ccccc1)c1cc(-c2ccccc2)on1	65.7% (inactive)

Compound	activation
c1ccc(-c2nnc(-c3ccccn3)nc2NCCc2ccccn2)cc1	460% (inactive)
O=C(c1cc(-c2ccccc2)on1)N1CCN(c2ccncc2)CC1	-9.52% (inactive)
O=C(Nc1nc2ccccc2s1)c1cc(-c2ccccc2)on1	22.7% (inactive)
CC(C)(C)OC(=O)N1CCN(Cc2ccc(O)c3ncccc23)CC1	10.8% (inactive)
Oc1ccc(CNC2CCc3ccccc32)c2cccnc12 (stereo not given)	-90.3% (inactive)
O=C(NCCN1CCCCC1)c1cc(-c2ccccc2)on1	64.1% (inactive)
c1ccc(-c2nnc(-c3ccccn3)nc2NCC2CC2)cc1	392% (inactive)
Cc1ccc(NC(=O)c2cc(-c3ccccc3)on2)cn1	-1.64% (inactive)
Cn1c(-c2ccccc2)cnc1NC(=O)c1cc(-c2ccccc2)on1	23.2% (inactive)
O=C(c1cc(-c2ccccc2)on1)N1CCC(N2CCOCC2)CC1	9.93% (inactive)
O=C(Nc1cnc2ccccc2c1)c1cc(-c2ccccc2)on1	26% (inactive)
CN1CCN(C(=O)c2cc(-c3ccccc3)on2)CC1	4.95% (inactive)
COc1ccccc1N1CCN(Cc2ccc(O)c3ncccc23)CC1	-77.4% (inactive)
Oc1ccc(CN2CCC(Cc3ccccc3)CC2)c2cccnc12	27% (inactive)
O=C(Nc1ccc2ccccc2n1)c1cc(-c2ccccc2)on1	10.3% (inactive)
c1ccc(-c2nnc(-c3ccccn3)nc2NCC2CCOCC2)cc1	226% (inactive)
O=C(NC1Cc2ccccc2C1)c1cc(-c2ccccc2)on1	175% (inactive)
c1ccc(-c2nnc(Nc3nc(-c4ccccn4)nnc3-c3ccccc3)s2)cc1	67% (inactive)
O=C(c1cc(-c2ccccc2)on1)N1CCC(N2CCCC2)CC1	0.413% (inactive)
c1ccc(-c2nnc(-c3ccccn3)nc2N2CCC(C3CCCCC3)C2)cc1 (stereo not given)	17.7% (inactive)
c1ccc(-c2cnc(Nc3nc(-c4ccccn4)nnc3-c3ccccc3)s2)cc1	-26.9% (inactive)
C[C@@H](Nc1nc(-c2ccccn2)nnc1-c1ccccc1)C1CCCCC1	419% (inactive)
O=C(Nc1ncc2ccccc2n1)c1cc(-c2ccccc2)on1	196% (inactive)
O=C(Nc1ncc(-c2ccccc2)o1)c1cc(-c2ccccc2)on1	22.7% (inactive)
c1ccc(-c2nnc(-c3ccccn3)nc2N2CCC(c3ccccc3)C2)cc1 (stereo not given)	313% (inactive)
O=C(Nc1nc(-c2ccccc2)cs1)c1cc(-c2ccccc2)on1	-5.37% (inactive)
Cn1c(-c2ccccc2)cnc1Nc1nc(-c2ccccn2)nnc1-c1ccccc1	-7.02% (inactive)

Tested on: U2OS HRE-luciferase reporter, iron medium, luminescence
Assay: as above
Conditions: not given
Summary of the method: as §1

Compound	AC50
CCCCNC(=O)c1cc(-c2ccccc2)on1	7.93 µM
O=C(NCCCCO)c1cc(-c2ccccc2)on1	2.72 µM
c1ccc(-c2nnc(-c3ccccn3)nc2NCc2ccccn2)cc1	27.7 µM
CC(C)(C)CCNc1nc(-c2ccccn2)nnc1-c1ccccc1	17 µM and 16.2 µM
O=C(NCC1CC1)c1cc(-c2ccccc2)on1	7.37 µM
C[C@H](Nc1nc(-c2ccccn2)nnc1-c1ccccc1)C1CCCCC1	18.9 µM
Clc1cccc(CNc2nc(-c3ccccn3)nnc2-c2ccccc2)c1	17.9 µM
COc1cccc(CNc2nc(-c3ccccn3)nnc2-c2ccccc2)c1	22.8 µM
C[C@@H](Nc1nc(-c2ccccn2)nnc1-c1ccccc1)c1ccccc1	20.7 µM
c1ccc(-c2nnc(-c3ccccn3)nc2N2CCC(N3CCOCC3)CC2)cc1	36 µM
CC(C)(C)CCNC(=O)c1cc(-c2ccccc2)on1	23.1 µM
O=C(NCCN1CCOCC1)c1cc(-c2ccccc2)on1	12.4 µM
CC(Nc1nc(-c2ccccn2)nnc1-c1ccccc1)c1ccccc1 (stereo not given)	23.2 µM
c1ccc(-c2ccc(CNc3nc(-c4ccccn4)nnc3-c3ccccc3)cc2)cc1	9.24 µM
Cc1cccc(CNc2nc(-c3ccccn3)nnc2-c2ccccc2)c1	17.3 µM
c1ccc(-c2nnc(-c3ccccn3)nc2NCC2CCCCC2)cc1	18.2 µM
O=C(NCCCO)c1cc(-c2ccccc2)on1	7.47 µM
O=C(NCCCN1CCOCC1)c1cc(-c2ccccc2)on1	12 µM
Cc1ccccc1CNc1nc(-c2ccccn2)nnc1-c1ccccc1	25 µM
c1ccc(CNc2nc(-c3ccccn3)nnc2-c2ccccc2)cc1	17 µM
c1ccc(-c2nnc(-c3ccccn3)nc2NCCN2CCOCC2)cc1	31.7 µM
O=C(NCCCn1ccnc1)c1cc(-c2ccccc2)on1	6.23 µM
c1ccc(CCNc2nc(-c3ccccn3)nnc2-c2ccccc2)cc1	20.9 µM
Cc1ccc(CNc2nc(-c3ccccn3)nnc2-c2ccccc2)cc1C	13.6 µM
COc1ccc(CNc2nc(-c3ccccn3)nnc2-c2ccccc2)cc1	14.3 µM
